The source of these data is ChEMBL document CHEMBL1157836, “Dibenzocyclooctadiene lignans from Schisandra wilsoniana and their anti-HIV-1 activities” (J Nat Prod, 2010).

For series [1], the system named is Human immunodeficiency virus 1. As to the kind of experiment: Antiviral activity against HIV1 infected in human C8166 cells assessed as inhibition of virus-induced cytopathic effect. Particulars: Human immunodeficiency virus 1, C8166. The series is classed as functional, organism-based. The method in brief: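 HIV-1 cytopathic-effect inhibition assay in C8166 cells, giving EC50. AZT served as the positive control. Cytotoxicity was determined in parallel.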

The nature of series [2]: Cytotoxicity against human C8166 cells by MTT assay. The series is classed as cell-based. The method in brief: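 C8166 cells were tested by MTT assay alongside the anti-HIV-1 determination, giving CC50. AZT served as the positive control.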
(In general: Formazan colour is commonly taken as a measure of viable cells.)

Series [3] is described as follows: Therapeutic index, ratio of CC50 for C8166 cells to EC50 for HIV1. Particulars: human, read-out: TI. It is filed as cell-based. In a few lines: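 TI was calculated as CC50 over EC50. CC50 came from the MTT assay on C8166 cells; EC50 came from HIV-1 cytopathic-effect inhibition in C8166 cells, run in parallel.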

SMILES strings stand for the structures. In brackets after ≈: the same amount, converted by molar mass.

On to `COc1c(O)cc2c(c1OC)-c1c(cc(O)c(OC)c1OC)[C@H](OC(=O)c1ccccc1)[C@@H](C)[C@@H](C)C2`, for which, in series [1], the EC50 (in general, the concentration at which the effect is half-maximal) turned out to be 2.1 µg/mL (≈ 4.13 µM). Moreover, in series [2], the CC50 – broadly, the concentration giving 50% cytotoxicity – stood at 14.2 µg/mL (≈ 27.9 µM). Also, the selectivity ratio in series [3] is 6.7.

Take `COc1c(O)cc2c(c1O)-c1c(cc(O)c(OC)c1OC)C[C@@H](C)[C@@H](C)C2` [MARLIGNAN A]: the EC50 in series [1] was determined as 2.6 µg/mL (≈ 6.94 µM). In addition, it took 15.8 µg/mL (≈ 42.2 µM) to reach half-maximal cytotoxicity in series [2] (CC50). Moreover, the selectivity ratio in series [3] was 6.

As to `COc1cc2c(c(O)c1OC)-c1c(cc(O)c(OC)c1O)C[C@@H](C)[C@@H](C)C2` [MARLIGNAN B], in series [1], the EC50 was determined as 5.1 µg/mL (≈ 13.6 µM). The cytotoxic concentration (CC50) in series [2] was 43.4 µg/mL (≈ 116 µM). Further, the selectivity ratio in series [3] came to 8.4.

Consider `COc1cc2c(c(O)c1O)-c1c(cc(OC)c(OC)c1O)C[C@@H](C)[C@@H](C)C2` [MARLIGNAN C], for which the EC50 in series [1] is 5 µg/mL (≈ 13.4 µM). For the same compound, the CC50 in series [2] came to 65.6 µg/mL (≈ 175 µM). Also, in series [3], the selectivity ratio was determined as 13.2.

As to `COc1c(O)cc2c(c1OC)-c1c(cc(O)c(OC)c1OC)[C@H](O)[C@@H](C)[C@@H](C)C2` [MARLIGNAN D], in series [1], the EC50 was determined as 2.5 µg/mL (≈ 6.18 µM). This compound showed a CC50 in series [2] of 14.2 µg/mL (≈ 35.1 µM). In addition, the selectivity ratio in series [3] was 5.7.

On to `COc1c(O)cc2c(c1OC)-c1c(cc(O)c(OC)c1OC)[C@H](OC(C)=O)[C@@H](C)[C@@H](C)C2` [MARLIGNAN E], for which the EC50 in series [1] was determined as 1.6 µg/mL (≈ 3.58 µM). This compound returned a CC50 in series [2] of 13.7 µg/mL (≈ 30.7 µM). In series [3], the selectivity ratio was 8.7.

With `COc1c(O)cc2c(c1OC)-c1c(cc(O)c(OC)c1OC)[C@H](OC)[C@@H](C)[C@@H](C)C2` [MARLIGNAN F], the EC50 in series [1] was determined as 1.4 µg/mL (≈ 3.35 µM). In series [2], this compound showed a CC50 of 21.4 µg/mL (≈ 51.1 µM). In series [3], the selectivity ratio was 15.6.

Turning to `COc1c(O)cc2c(c1OC)-c1c(cc(O)c(OC)c1OC)C(=O)[C@@H](C)[C@@H](C)C2` [MARLIGNAN H], in series [1], the EC50 turned out to be 2.6 µg/mL (≈ 6.46 µM). The same compound gave a CC50 in series [2] of 46.5 µg/mL (≈ 116 µM). Moreover, the selectivity ratio in series [3] amounted to 17.6.

As to `COc1cc2c(c(OC)c1OC)-c1c(cc(OC)c(OC)c1OC)[C@H](OC(C)=O)[C@@H](C)[C@@H](C)C2` [MARLIGNAN I], in series [1], the EC50 worked out at 2.9 µg/mL (≈ 6.11 µM). This compound also showed a CC50 in series [2] of 13.5 µg/mL (≈ 28.4 µM). In series [3], the selectivity ratio worked out at 4.6.

For `CCO[C@H]1c2cc(OC)c(OC)c(OC)c2-c2c(cc(OC)c(OC)c2OC)C[C@H](C)[C@@H]1C` [MARLIGNAN J], the EC50 in series [1] worked out at 1.9 µg/mL (≈ 4.13 µM). The same compound displayed a 50% cytotoxic concentration (CC50) in series [2] of 17.2 µg/mL (≈ 37.3 µM). Further, the selectivity ratio in series [3] was 9.3.

Take `COc1cc2c(c(OC)c1OC)-c1c(cc(O)c(OC)c1O)C[C@H](C)[C@@](C)(O)C2` [MARLIGNAN K]: the EC50 in series [1] stood at 1.9 µg/mL (≈ 4.7 µM). In series [2], this compound returned a CC50 of 14.8 µg/mL (≈ 36.6 µM). Besides, the selectivity ratio in series [3] amounted to 7.7.

`COc1c(O)cc2c(c1OC)-c1c(cc(O)c(OC)c1OC)C[C@](C)(O)[C@@H](C)C2` [MARLIGNAN L]: in series [1], the EC50 came out at 1.4 µg/mL (≈ 3.46 µM). In series [2], this compound had a 50% cytotoxic concentration (CC50) of 22.6 µg/mL (≈ 55.9 µM). In series [3], the selectivity ratio stood at 16.4.
